SMILES strings stand for the structures. ≈ marks a conversion by molar mass, not a printed value. Some results are limits rather than exact numbers.

Experiment [1] in a line: Antimicrobial activity against Salmonella enterica serotype Newport AM17274 expressing CMY-31 cephalosporinase by agar dilution method. The format is functional, Salmonella enterica subsp. enterica serovar Newport. A digest of the protocol:
(§1)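 MICs of β-lactams determined by agar dilution against the clinical isolates.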

For experiment [2], the system named is Klebsiella pneumoniae. As to the kind of experiment: Antimicrobial activity against Klebsiella pneumoniae HP205 expressing CMY-36 cephalosporinase by agar dilution method. The format is functional. A digest of the protocol:
as §1

For experiment [3], the system named is Escherichia coli. As to the kind of experiment: Antimicrobial activity against Escherichia coli DH5[alpha] transformant harboring pA172 plasmid expressing cephalosporinase CMY-31 by agar dilution method. The format is functional.
Experiment [4] has as its system Escherichia coli. As to the kind of experiment: Antimicrobial activity against Escherichia coli DH5[alpha] transformant harboring pH205 plasmid expressing cephalosporinase CMY-36 by agar dilution method. It counts as functional.
Experiment [5] has as its system Escherichia coli. As to the kind of experiment: Antimicrobial activity against Escherichia coli DH5[alpha] harboring pB-c31 plasmid expressing cephalosporinase CMY-31 by agar dilution method. It counts as functional.
Experiment [6] deals with Escherichia coli. As to the kind of experiment: Antimicrobial activity against Escherichia coli DH5[alpha] harboring pB-c36 plasmid expressing cephalosporinase CMY-36 by agar dilution method. It counts as functional.
For experiment [7], the system named is Escherichia coli. The experiment can be described thus: Antimicrobial activity against Escherichia coli DH5[alpha] harboring pB-c2 plasmid expressing cephalosporinase CMY-2 by agar dilution method. It counts as functional.
The test system of experiment [8] is Escherichia coli. As to the kind of experiment: Antimicrobial activity against Escherichia coli DH5[alpha] harboring pBCSK plasmid by agar dilution method. It counts as functional.
Experiment [9] can be described thus: Antimicrobial activity against Salmonella enterica serotype Newport AM17274 expressing CMY-31 cephalosporinase by agar dilution method in presence of Tazobactam. It counts as functional, Salmonella enterica subsp. enterica serovar Newport.
Experiment [10] has as its system Klebsiella pneumoniae. As to the kind of experiment: Antimicrobial activity against Klebsiella pneumoniae HP205 expressing CMY-36 cephalosporinase by agar dilution method in presence of Tazobactam. It counts as functional.
The test system of experiment [11] is Escherichia coli. The experiment can be described thus: Antimicrobial activity against Escherichia coli DH5[alpha] transformant harboring pA172 plasmid expressing cephalosporinase CMY-31 by agar dilution method in presence of Tazobactam. The format is functional.
Experiment [12] concerns Escherichia coli. The experiment can be described thus: Antimicrobial activity against Escherichia coli DH5[alpha] transformant harboring pH205 plasmid expressing cephalosporinase CMY-36 by agar dilution method in presence of Tazobactam. It counts as functional.
Experiment [13] deals with Escherichia coli. As to the kind of experiment: Antimicrobial activity against Escherichia coli DH5[alpha] harboring pB-c31 plasmid expressing cephalosporinase CMY-31 by agar dilution method in presence of Tazobactam. It counts as functional.
The test system of experiment [14] is Escherichia coli. The experiment can be described thus: Antimicrobial activity against Escherichia coli DH5[alpha] harboring pB-c36 plasmid expressing cephalosporinase CMY-36 by agar dilution method in presence of Tazobactam. It counts as functional.
The test system of experiment [15] is Escherichia coli. The experiment can be described thus: Antimicrobial activity against Escherichia coli DH5[alpha] harboring pB-c2 plasmid expressing cephalosporinase CMY-2 by agar dilution method in presence of Tazobactam. It counts as functional.
The test system of experiment [16] is Escherichia coli. The experiment can be described thus: Antimicrobial activity against Escherichia coli DH5[alpha] harboring pBCSK plasmid by agar dilution method in presence of Tazobactam. It counts as functional.
Experiment [17] has as its target Class C beta-lactamase CMY-36 (Klebsiella pneumoniae, UniProt Q48435). As to the kind of experiment: Inhibition of Klebsiella pneumoniae HP205 cephalosporinase CMY-36 by UV spectrophotometer in presence of 100 uM of cephalothin.
Experiment [18] in a line: Inhibition of CMY-2 by UV spectrophotometer in presence of 100 uM of cephalothin.
Experiment [19] is described as follows: Antimicrobial activity against Salmonella enterica serotype Newport AM17274 expressing CMY-31 cephalosporinase by agar dilution method in presence of clavulanic acid. The format is functional, Salmonella enterica subsp. enterica serovar Newport. A digest of the protocol: as §1
Experiment [20] has as its system Klebsiella pneumoniae. As to the kind of experiment: Antimicrobial activity against Klebsiella pneumoniae HP205 expressing CMY-36 cephalosporinase by agar dilution method in presence of clavulanic acid in presence of clavulanic acid. It counts as functional. A digest of the protocol: as §1
The test system of experiment [21] is Escherichia coli. The experiment can be described thus: Antimicrobial activity against Escherichia coli DH5[alpha] transformant harboring pA172 plasmid expressing cephalosporinase CMY-31 by agar dilution method in presence of clavulanic acid. The format is functional.
Experiment [22] deals with Escherichia coli. As to the kind of experiment: Antimicrobial activity against Escherichia coli DH5[alpha] transformant harboring pH205 plasmid expressing cephalosporinase CMY-36 by agar dilution method in presence of clavulanic acid. It counts as functional.
The test system of experiment [23] is Escherichia coli. The experiment can be described thus: Antimicrobial activity against Escherichia coli DH5[alpha] harboring pB-c31 plasmid expressing cephalosporinase CMY-31 by agar dilution method in presence of clavulanic acid. It counts as functional.
Experiment [24] has as its system Escherichia coli. The experiment can be described thus: Antimicrobial activity against Escherichia coli DH5[alpha] harboring pB-c36 plasmid expressing cephalosporinase CMY-36 by agar dilution method in presence of clavulanic acid. The format is functional.
Experiment [25] deals with Escherichia coli. As to the kind of experiment: Antimicrobial activity against Escherichia coli DH5[alpha] harboring pB-c2 plasmid expressing cephalosporinase CMY-2 by agar dilution method in presence of clavulanic acid. The format is functional.
The test system of experiment [26] is Escherichia coli. As to the kind of experiment: Antimicrobial activity against Escherichia coli DH5[alpha] harboring pBCSK plasmid by agar dilution method in presence of clavulanic acid. The format is functional.

Class C beta-lactamase CMY-36, sequence (Q48435 whole entry): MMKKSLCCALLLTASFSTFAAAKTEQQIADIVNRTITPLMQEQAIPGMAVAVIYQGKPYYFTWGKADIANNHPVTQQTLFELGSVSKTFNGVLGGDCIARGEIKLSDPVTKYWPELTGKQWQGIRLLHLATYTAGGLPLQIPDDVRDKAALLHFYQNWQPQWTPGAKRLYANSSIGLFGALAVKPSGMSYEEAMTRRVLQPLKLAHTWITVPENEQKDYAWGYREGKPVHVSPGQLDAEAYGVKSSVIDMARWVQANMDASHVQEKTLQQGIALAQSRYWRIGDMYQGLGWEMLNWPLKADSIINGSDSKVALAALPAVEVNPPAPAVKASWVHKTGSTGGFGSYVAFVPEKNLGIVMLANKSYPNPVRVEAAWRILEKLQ

On to `CCN1CCN(C(=O)N[C@@H](C(=O)N[C@@H]2C(=O)N3[C@@H]2SC(C)(C)[C@@H]3C(=O)O)c2ccccc2)C(=O)C1=O` [PIPERACILLIN], for which the MIC in [1] is 64 µg/mL (≈ 124 µM); against Klebsiella pneumoniae [2], 128 µg/mL (≈ 247 µM); against Escherichia coli [3], 128 µg/mL (≈ 247 µM); against Escherichia coli [4] it was 128 µg/mL (≈ 247 µM); in the experiment on Escherichia coli [5], 256 µg/mL (≈ 495 µM); in the experiment with Escherichia coli [6], 256 µg/mL (≈ 495 µM). Besides, the MIC amounted to 256 µg/mL (≈ 495 µM) against Escherichia coli [7]; 1 µg/mL (≈ 1.93 µM) with Escherichia coli [8]; 16 µg/mL in experiment [9]; 32 µg/mL in the experiment with Klebsiella pneumoniae [10]; 32 µg/mL with Escherichia coli [11]; 32 µg/mL in the experiment on Escherichia coli [12]. Moreover, the MIC with Escherichia coli [13] was found to be 64 µg/mL; in the experiment on Escherichia coli [14], 64 µg/mL; in the experiment on Escherichia coli [15], 64 µg/mL; in the experiment on Escherichia coli [16] it was 0.5 µg/mL.

As to `Cc1onc(-c2ccccc2Cl)c1C(=O)N[C@@H]1C(=O)N2[C@@H]1SC(C)(C)[C@@H]2C(=O)O` [CLOXACILLIN], the IC50 in experiment [17] and in experiment [18] was 4 nM throughout.

`CC1(C)S[C@@H]2[C@H](NC(=O)[C@H](N)c3ccc(O)cc3)C(=O)N2[C@H]1C(=O)O` [AMOXICILLIN]: the MIC (in experiment [1]; in the experiment on Klebsiella pneumoniae [2]; in the experiment on Escherichia coli [3]; in the experiment with Escherichia coli [4]; with Escherichia coli [5]; against Escherichia coli [6]) was above 256 µg/mL in each case. The MIC against Escherichia coli [7] was above 256 µg/mL; in the experiment with Escherichia coli [8] it was 2 µg/mL (≈ 5.47 µM); in experiment [19] it was above 64 µg/mL; in the experiment on Klebsiella pneumoniae [20] it was above 64 µg/mL; with Escherichia coli [21], above 64 µg/mL; with Escherichia coli [22] it was above 64 µg/mL. Also, the MIC is above 64 µg/mL in the experiment with Escherichia coli [23], above 64 µg/mL in the experiment on Escherichia coli [24], above 64 µg/mL in the experiment with Escherichia coli [25] and 2 µg/mL with Escherichia coli [26].

Take `CO[C@@]1(NC(=O)Cc2cccs2)C(=O)N2C(C(=O)O)=C(COC(N)=O)CS[C@@H]21` [CEFOXITIN]: the MIC (in experiment [1]; with Klebsiella pneumoniae [2]; with Escherichia coli [3]; in the experiment with Escherichia coli [4]; in the experiment on Escherichia coli [5]; with Escherichia coli [6]) was above 256 µg/mL each time. The MIC is above 256 µg/mL against Escherichia coli [7] and 4 µg/mL (≈ 9.36 µM) in the experiment on Escherichia coli [8].

As for `CO/N=C(\C(=O)N[C@@H]1C(=O)N2C(C(=O)[O-])=C(C[N+]3(C)CCCC3)CS[C@H]12)c1csc(N)n1`, the MIC in experiment [1] worked out at 0.12 µg/mL (≈ 0.25 µM); against Escherichia coli [3] it was 0.12 µg/mL (≈ 0.25 µM); with Escherichia coli [4], 0.25 µg/mL (≈ 0.52 µM); against Escherichia coli [5] it was 0.25 µg/mL (≈ 0.52 µM); against Escherichia coli [6] it was 0.25 µg/mL (≈ 0.52 µM); against Escherichia coli [7], 0.25 µg/mL (≈ 0.52 µM).

On to `CO/N=C(\C(=O)N[C@@H]1C(=O)N2C(C(=O)O)=C(COC(C)=O)CS[C@H]12)c1csc(N)n1` [CEFOTAXIME], for which the MIC is 32 µg/mL (≈ 70.3 µM) in [1]; 32 µg/mL (≈ 70.3 µM) in the experiment with Klebsiella pneumoniae [2]; 32 µg/mL (≈ 70.3 µM) with Escherichia coli [3]; 32 µg/mL (≈ 70.3 µM) with Escherichia coli [4]; 128 µg/mL (≈ 281 µM) in the experiment on Escherichia coli [5]; 128 µg/mL (≈ 281 µM) in the experiment on Escherichia coli [6]. Also, the MIC with Escherichia coli [7] came out at 128 µg/mL (≈ 281 µM); in the experiment with Escherichia coli [8] it was 0.12 µg/mL (≈ 0.263 µM).

`C[C@@H](O)[C@H]1C(=O)N2C(C(=O)O)=C(SCCNC=N)C[C@H]12` [IMIPENEM ANHYDROUS]: the MIC worked out at 0.25 µg/mL (≈ 0.835 µM) in experiment [1]; 0.5 µg/mL (≈ 1.67 µM) in the experiment with Klebsiella pneumoniae [2]; 0.5 µg/mL (≈ 1.67 µM) with Escherichia coli [3]; 0.5 µg/mL (≈ 1.67 µM) with Escherichia coli [4]; 0.5 µg/mL (≈ 1.67 µM) against Escherichia coli [5]; 0.5 µg/mL (≈ 1.67 µM) against Escherichia coli [6]. For the same compound, the MIC in the experiment on Escherichia coli [7] turned out to be 0.5 µg/mL (≈ 1.67 µM).

In the case of `C[C@]1(/C=C\C#N)[C@H](C(=O)O)N2C(=O)C[C@H]2S1(=O)=O`, the concentration for half-maximal inhibition (IC50) in [17] and in [18] was 300 nM throughout.

As to `CO/N=C(\C(=O)N[C@@H]1C(=O)N2C(C(=O)O)=C(COC(N)=O)CS[C@H]12)c1ccco1` [CEFUROXIME], the MIC (in experiment [1]; against Klebsiella pneumoniae [2]; against Escherichia coli [3]; in the experiment on Escherichia coli [4]; in the experiment on Escherichia coli [5]; against Escherichia coli [6]) was above 256 µg/mL throughout. Also, the minimum inhibitory concentration (MIC) was above 256 µg/mL against Escherichia coli [7] and 2 µg/mL (≈ 4.71 µM) against Escherichia coli [8].

With `CC1(C)S[C@@H]2[C@H](NC(=O)[C@H](C(=O)O)c3ccsc3)C(=O)N2[C@H]1C(=O)O` [TICARCILLIN], the MIC (in experiment [1]; in the experiment with Klebsiella pneumoniae [2]; with Escherichia coli [3]; against Escherichia coli [4]; with Escherichia coli [5]; against Escherichia coli [6]) was above 256 µg/mL each time. The results for the MIC with Escherichia coli [7] and with Escherichia coli [8] were above 256 µg/mL and 2 µg/mL (≈ 5.2 µM), respectively.

For `CO/N=C(\C(=O)N[C@@H]1C(=O)N2C(C(=O)O)=C(CSc3nc(=O)c(O)nn3C)CS[C@H]12)c1csc(N)n1` [CEFTRIAXONE], the MIC came out at 16 µg/mL (≈ 28.9 µM) in [1]; 32 µg/mL (≈ 57.7 µM) in the experiment on Klebsiella pneumoniae [2]; 32 µg/mL (≈ 57.7 µM) in the experiment with Escherichia coli [3]; 64 µg/mL (≈ 115 µM) with Escherichia coli [4]; 256 µg/mL (≈ 462 µM) against Escherichia coli [5]; 128 µg/mL (≈ 231 µM) against Escherichia coli [6]. In addition, the MIC with Escherichia coli [7] is 128 µg/mL (≈ 231 µM); in the experiment on Escherichia coli [8], 0.12 µg/mL (≈ 0.216 µM).

In the case of `CC(C)(O/N=C(\C(=O)N[C@@H]1C(=O)N2C(C(=O)[O-])=C(C[n+]3ccccc3)CS[C@H]12)c1csc(N)n1)C(=O)O` [CEFTAZIDIME], the MIC in experiment [1] was found to be 32 µg/mL (≈ 58.5 µM); against Klebsiella pneumoniae [2], 64 µg/mL (≈ 117 µM); against Escherichia coli [3], 128 µg/mL (≈ 234 µM); in the experiment on Escherichia coli [4] it was 128 µg/mL (≈ 234 µM); against Escherichia coli [5], 256 µg/mL (≈ 468 µM); against Escherichia coli [6], 256 µg/mL (≈ 468 µM). For the same compound, the figures for the MIC with Escherichia coli [7] and against Escherichia coli [8] were 256 µg/mL (≈ 468 µM) and 0.5 µg/mL (≈ 0.915 µM), respectively.

(Values after ChEMBL document CHEMBL1629653, “CMY-31 and CMY-36 cephalosporinases encoded by ColE1-like plasmids” (Antimicrob Agents Chemother, 2009).)
